In ChEMBL document CHEMBL5107950, “Structure-based design of haloperidol analogues as inhibitors of acetyltransferase Eis from Mycobacterium tuberculosis to overcome kanamycin resistance” (RSC Med Chem, 2021):
Values after ≈ are worked out from the molar mass of the structure shown. Active and inactive are the calls of the source. The calls are words filed in the database; no cut-off is given here.

Experiments:
[1] = tested on: Mycobacterium tuberculosis; assay: Potentiation of kanamycin-induced antibacterial activity against Mycobacterium tuberculosis K204 assessed as kanamycin MIC incubated for 1 day followed by kanamycin addition for 6 days and by Alamar blue assay; type: functional; conditions: K204, 168 h, time 7 day
In short: (§1)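 Mtb in 7H9 + 10% ADC, 0.05% Tween 80, 0.4% glycerol at 37 °C. Inoculum adjusted to OD600 0.2, diluted 1:25. Cells preincubated 24 h at 37 °C with compound (100 µL of 200 µM solution). KAN then added: H37Rv at 2.5 and 1.25 µg/mL; K204 at 10, 5, 2.5, 1.25 µg/mL. Incubated 6 days, AlamarBlue added, colour read at 24 and 48 h. MIC = lowest KAN with no colour change. At least twice in duplicate.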

J774.A1 [2] = assay: Cytotoxicity against mouse J774.A1 cells assessed as reduction in cell viability at 100 uM incubated for 24 hrs by resazurin assay; type: toxicity, cell-based; conditions: j774.a1, 24 h
In short: (§2)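 Resazurin viability assay in DMEM + 10% FBS, 1% penicillin/streptomycin, 37 °C, 5% CO₂. Seeding: HEK-293 and J774A.1 at 1×10^4 cells/mL, A549 at 5×10^3 cells/mL. After 24 h, compounds added (0.78-200 μM, 0.5% DMSO final). Resazurin added 24 h later, read after 6 h. 1% Triton X as positive control. Quadruplicate.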

N-acetyltransferase Eis = molecular target: T1, N-acetyltransferase Eis (Mycobacterium tuberculosis (strain ATCC 25618 / H37Rv), UniProt P9WFK7); assay: Inhibition of Mycobacterium tuberculosis Eis assessed as Eis-mediated kanamycin acetylation preincubated for 10 mins followed by substrate addition and measured for 2 to 5 mins using acetyl-CoA as substrate in presence of kanamycin by UV-Vis spectroscopy analysis
T1 sequence (P9WFK7 whole entry): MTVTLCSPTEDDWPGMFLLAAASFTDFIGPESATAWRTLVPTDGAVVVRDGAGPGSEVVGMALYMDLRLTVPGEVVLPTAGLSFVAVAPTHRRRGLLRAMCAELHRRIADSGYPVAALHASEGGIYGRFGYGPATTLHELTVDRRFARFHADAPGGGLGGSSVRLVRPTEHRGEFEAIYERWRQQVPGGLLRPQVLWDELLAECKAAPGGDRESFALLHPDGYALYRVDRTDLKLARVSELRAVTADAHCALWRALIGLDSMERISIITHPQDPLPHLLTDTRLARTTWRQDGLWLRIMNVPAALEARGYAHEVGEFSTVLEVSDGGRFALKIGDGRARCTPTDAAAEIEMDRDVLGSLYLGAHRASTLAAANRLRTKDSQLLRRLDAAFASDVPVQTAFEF
In short: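 Recombinant Eis (1 µM) mixed with KAN (400 µM) in 50 mM Tris-HCl pH 8.0 and preincubated 10 min with 5-fold serially diluted inhibitor (10% DMSO in buffer). Reaction started with AcCoA and DTNB (2 mM each, as added). Absorbance read every 30 s for 20 min. Initial rates (first 2-5 min) fitted to Hill plot for IC50. At least triplicate.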

[3] = tested on: Mycobacteroides abscessus; assay: Antibacterial activity against Mycobacterium abscessus ATCC 19977 assessed as inhibition of bacterial growth incubated upto 3 weeks hrs by resazurin dye based double-dilution method; type: functional; conditions: ATCC 19977, 504 h
In short: (§3)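 Double-dilution broth MIC. Media: M. smegmatis, Mueller-Hinton; M. abscessus, 7H9 + 0.05% Tween80 + 0.4% glycerol; mc²6230, 7H9 + 0.05% tyloxapol, 0.5% glycerol, 10% OADC, 0.2% casamino acids, 24 µg/mL pantothenate; other mycobacteria, 7H9 + 0.05% Tween80, 0.4% glycerol, 10% ADC. Inoculum from agar set to 0.5 McFarland, then diluted 1:100.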

[4] = tested on: Mycolicibacterium smegmatis; assay: Antibacterial activity against Mycobacterium smegmatis mc2 155 assessed as inhibition of bacterial growth incubated upto 3 weeks hrs by resazurin dye based double-dilution method; type: functional; conditions: mc2 155, 504 h; in short: as §3
[5] = tested on: Mycobacterium tuberculosis; assay: Antibacterial activity against Mycobacterium tuberculosis H37Ra ATCC NRS22 assessed as inhibition of bacterial growth incubated upto 3 weeks hrs by resazurin dye based double-dilution method; type: functional; conditions: H37Ra ATCC NRS22, 504 h; in short: as §3
[6] = tested on: Mycobacterium intracellulare; assay: Antibacterial activity against Mycobacterium intracellulare ATCC 13950 assessed as inhibition of bacterial growth incubated upto 3 weeks hrs by resazurin dye based double-dilution method; type: functional; conditions: ATCC 13950, 504 h; in short: as §3
[7] = tested on: Mycobacterium tuberculosis; assay: Potentiation of kanamycin-induced antibacterial activity against Mycobacterium tuberculosis H37Rv assessed as kanamycin MIC incubated for 1 day followed by kanamycin addition for 6 days and by Alamar blue assay; type: functional; conditions: 168 h, time 7 day; in short: as §1
Mycobacterium avium [8] = assay: Antibacterial activity against Mycobacterium avium ATCC 25921 assessed as inhibition of bacterial growth incubated upto 3 weeks hrs by resazurin dye based double-dilution method; type: functional; conditions: ATCC 25921, 504 h; in short: as §3
A549 [9] = assay: Cytotoxicity against human A549 cells assessed as reduction in cell viability at 100 uM incubated for 24 hrs by resazurin assay; type: toxicity, cell-based; conditions: a549, 24 h; in short: as §2
Mycobacterium avium [10] = assay: Antibacterial activity against Mycobacterium avium ATCC 25921 in presence of clofazimine by checkerboard assay; type: functional, organism-based
In short: (§4)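 Checkerboard in 96-well plates. Antibiotic two-fold serially diluted along columns, haloperidol derivative two-fold along rows. Bacteria prepared as for the MIC determination. MICs alone and in combination used to calculate FICI. At least duplicate independent trials.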

[11] = tested on: Mycobacterium tuberculosis; assay: Synergistic antibacterial activity against Mycobacterium tuberculosis H37Ra ATCC NRS22 in presence of spectinomycin by checkerboard assay; type: functional, organism-based; in short: as §4
Mycobacterium avium [12] = assay: Antibacterial activity against Mycobacterium avium ATCC 25921 in presence of spectinomycin by checkerboard assay; type: functional, organism-based; in short: as §4
[13] = tested on: Mycolicibacterium smegmatis; assay: Synergistic antibacterial activity against Mycobacterium smegmatis mc2 155 assessed as fold reduction in MIC value at 8 ug/ml in presence of clofazimine by checkerboard assay; type: functional, organism-based; conditions: dose 8.0 µg/ml
[14] = tested on: Mycolicibacterium smegmatis; assay: Synergistic antibacterial activity against Mycobacterium smegmatis mc2 155 assessed as fold reduction in MIC value at 8 ug/ml in presence of spectinomycin by checkerboard assay; type: functional; conditions: dose 8 µg/ml
[15] = tested on: Mycolicibacterium smegmatis; assay: Synergistic antibacterial activity against Mycobacterium smegmatis mc2 155 assessed as fold reduction in MIC value at 8 ug/ml in presence of clarithromycin by checkerboard assay; type: functional; conditions: dose 8 µg/ml
[16] = tested on: Mycobacterium intracellulare; assay: Antibacterial activity against Mycobacterium intracellulare ATCC 13950 in presence of spectinomycin by checkerboard assay; type: functional, organism-based; in short: as §4
A549 [17] = assay: Cytotoxicity against human A549 cells assessed as reduction in cell viability at 200 uM incubated for 24 hrs by resazurin assay; type: toxicity, cell-based; conditions: a549, 24 h; in short: as §2
[18] = tested on: Mycobacteroides abscessus; assay: Synergistic antibacterial activity against Mycobacterium abscessus ATCC 19977 in presence of clarithromycin by checkerboard assay; type: functional, organism-based; in short: as §4
[19] = tested on: Mycobacteroides abscessus; assay: Synergistic antibacterial activity against Mycobacterium abscessus ATCC 19977 assessed as reduction in bacterial growth presence of spectinomycin by checkerboard assay; type: functional, organism-based; in short: as §4
HEK293 = assay: Cytotoxicity against human HEK293 cells assessed as reduction in cell viability at 200 uM incubated for 24 hrs by resazurin assay; type: toxicity, cell-based; conditions: hek293, 24 h; in short: as §2
J774.A1 [20] = assay: Cytotoxicity against mouse J774.A1 cells assessed as reduction in cell viability at 50 uM incubated for 24 hrs by resazurin assay; type: toxicity, cell-based; conditions: j774.a1, 24 h; in short: as §2
Mycobacterium avium [21] = assay: Antibacterial activity against Mycobacterium avium ATCC 25921 in presence of clarithromycin by checkerboard assay; type: functional, organism-based; in short: as §4
[22] = tested on: Mycobacteroides abscessus; assay: Synergistic antibacterial activity against Mycobacterium abscessus ATCC 19977 in presence of clofazimine by checkerboard assay; type: functional, organism-based; in short: as §4
[23] = tested on: Mycobacterium intracellulare; assay: Antibacterial activity against Mycobacterium intracellulare ATCC 13950 in presence of clarithromycin by checkerboard assay; type: functional, organism-based; in short: as §4
[24] = tested on: Mycobacterium intracellulare; assay: Antibacterial activity against Mycobacterium intracellulare ATCC 13950 in presence of clofazimine by checkerboard assay; type: functional, organism-based; in short: as §4

COc1ccc(C(=O)CCCN2CCC(O)(c3ccc(Cl)cc3)CC2)cc1
MIC [1]: > 10 µg/mL | Activity (J774.A1 [2]): Toxic | IC50 (N-acetyltransferase Eis): 40 µM | MIC [3]: > 62.5 µM | MIC [4]: > 62.5 µM | MIC [5]: 62.5 µM (≈ 24.2 µg/mL) | MIC [6]: > 62.5 µM | MIC [7]: ≤ 1.25 µg/mL | MIC (Mycobacterium avium [8]): > 62.5 µM | Activity (A549 [9]): 78%

O=C(CCCN1CCC(O)(c2ccc(Cl)cc2)CC1)c1ccc(Cl)cc1 [CHLOROHALOPERIDOL]
Activity (Mycobacterium avium [10]): Active | IC50 (N-acetyltransferase Eis): 5.1 µM | MIC [3]: > 62.5 µM | Activity [11]: Active | MIC [4]: > 62.5 µM | MIC [5]: 15.6 µM (≈ 6.12 µg/mL) | MIC [6]: > 62.5 µM | Activity (Mycobacterium avium [12]): Active | Activity [13]: Active | fold change (FC) [14]: 16 | fold change (FC) [15]: 4 | Activity [16]: Active | Activity (A549 [17]): Non-Toxic | Activity [18]: Active | MIC (Mycobacterium avium [8]): 62.5 µM (≈ 24.5 µg/mL) | Activity [19]: Active | Activity (HEK293): Non-Toxic | Activity (J774.A1 [20]): Toxic | Activity (Mycobacterium avium [21]): Active | Activity [22]: Active | Activity [23]: Active | Activity [24]: Active
